Sampled rows, rich in hits. Any-hit rate of the full collection: about 1.9%.
Runt-CBFb FRET: Runt domain-CBFb interaction inhibition. Q01196+Q13951. actives 0.46% (n = 220,000). Cerulean-Runt/Venus-CBFb FRET ratio 530/480, 1 h. inhibition, % at 20 µM. AID 1496;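 active = inhibition over about 50% at 20 µM in the single-dose screen, limit read from the data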;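 also: 0% = DMSO wells and 100% = excess unlabeled CBFb competitor control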
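Assay system: Cerulean-Runt domain fusion protein, energy donor; Signal: fluorescence energy transfer, 422 nm excitation, 530/480 nm emission; Timing: 1 h compound exposure, room temperature; Control set: unlabeled CBFb; Medium: Tris buffer pH 7.5 with salts and BSA; Compound: single test concentration of 20 µM, 1% DMSO final; Probe or stimulus: Venus-CBFb 100 nM.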
LANA-H2B inh: blocks KSHV LANA binding to histone H2A/H2B | Q9QR71 | cell-free LANA-H2A/H2B peptide, fluorescence polarization | inhibition, % (test concentration not listed) | actives 0.6% (n = 320,000) | AID 2629; in the data active = inhibition mostly above about 10%, no sharp cut-off; inactive = mostly below about 6.7%
Target sequence (Q9QR71 whole entry, looked up): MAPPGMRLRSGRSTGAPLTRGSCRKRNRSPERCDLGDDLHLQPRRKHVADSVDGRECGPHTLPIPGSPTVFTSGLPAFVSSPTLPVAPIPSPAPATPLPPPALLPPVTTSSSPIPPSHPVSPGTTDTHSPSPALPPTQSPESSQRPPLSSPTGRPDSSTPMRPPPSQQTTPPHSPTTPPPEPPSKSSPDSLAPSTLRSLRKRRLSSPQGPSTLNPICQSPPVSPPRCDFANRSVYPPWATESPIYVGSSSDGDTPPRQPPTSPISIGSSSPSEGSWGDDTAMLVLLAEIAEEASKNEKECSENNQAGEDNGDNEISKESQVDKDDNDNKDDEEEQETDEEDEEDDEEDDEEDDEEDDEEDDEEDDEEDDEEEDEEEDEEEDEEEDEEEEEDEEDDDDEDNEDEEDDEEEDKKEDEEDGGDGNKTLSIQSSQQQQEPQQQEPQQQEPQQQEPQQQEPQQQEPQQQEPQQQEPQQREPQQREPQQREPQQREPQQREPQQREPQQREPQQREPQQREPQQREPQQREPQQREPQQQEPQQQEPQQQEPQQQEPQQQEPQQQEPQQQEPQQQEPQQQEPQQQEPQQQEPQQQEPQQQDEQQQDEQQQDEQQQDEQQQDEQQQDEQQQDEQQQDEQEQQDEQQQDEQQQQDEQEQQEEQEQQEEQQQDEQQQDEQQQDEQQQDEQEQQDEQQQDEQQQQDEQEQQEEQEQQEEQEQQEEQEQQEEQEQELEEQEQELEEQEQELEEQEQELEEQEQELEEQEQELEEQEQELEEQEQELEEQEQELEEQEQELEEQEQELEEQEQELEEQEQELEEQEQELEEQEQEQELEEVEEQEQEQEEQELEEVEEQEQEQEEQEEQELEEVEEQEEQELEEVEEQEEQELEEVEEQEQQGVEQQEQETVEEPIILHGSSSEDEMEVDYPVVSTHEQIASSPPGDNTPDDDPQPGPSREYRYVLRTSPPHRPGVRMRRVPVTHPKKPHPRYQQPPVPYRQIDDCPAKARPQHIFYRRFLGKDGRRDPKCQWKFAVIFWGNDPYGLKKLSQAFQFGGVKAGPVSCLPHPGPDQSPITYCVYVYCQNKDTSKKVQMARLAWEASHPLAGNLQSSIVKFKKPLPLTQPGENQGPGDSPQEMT
CaV13 ICDI inh: Disruptors of the CACNA1D IQ motif to Ca2+-dependent inactivation inhibitor domain association, primary screening, Förster resonance energy transfer in intact living …; HEK cells, CFP/YFP FRET ICDI-IQ, plate reader, 10 min; percent FRET-ratio fall versus neutral wells; inhibition, % at 12.3 µM; actives 0.098% (n = 340,000); AID 743397;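 active = mean replicate inhibition of at least 30% and at least 1% of replicates passing that level; inconclusive = only one of the two criteria is met; inactive = neither criterion is met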;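 also: 0% = median of the neutral control wells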
HDAC3 inhib: human HDAC3 inhibition; inhibition, % at 8.3 µM; O15379; actives 0.15% (n = 320,000); recombinant HDAC3, fluorogenic peptide/trypsin coupled, fluorescence; in the data active = inhibition above about 26%, passing the limit was not always enough; inconclusive = no clear call, values can overlap the other calls
Runt-SMMHC FRET: blocks binding of human RUNX1 Runt domain to CBFb-SMMHC. Cerulean-Runt/Venus-CBFb-SMMHC FRET ratio 530/480, 1 h. actives 0.74% (n = 220,000). Q01196+Q13951. AID 1434. inhibition, % at 20 µM;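 active = mean inhibition across duplicate retests at 20 µM reaching about 50%, limit read from the data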;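 also: 0% = DMSO wells and 100% = wells with excess untagged CBFb-SMMHC; inhibitors lower the FRET ratio by blocking Runt binding to CBFb-SMMHC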
RanGTP-Imp inh: inhibitors of RanGTP-importin-beta interaction, primary screen, biochemical, FRET, CFP-Ran, YFP-importin-beta, homogeneous. actives 1.1% (n = 300,000). inhibition, % (no concentration beside the values). AID 2216. cell-free CFP-Ran/YFP-importin-beta FRET ratio;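 active = more than half of the replicate wells show a fall in the fluorescence ratio signal beyond about 16%, limit read from the data, passing the limit was not always enough; inconclusive = exactly half of the replicate wells pass the set limit; inactive = fewer than half of replicates pass the limit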;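 also: 0% = DMSO wells and 100% = Ran loaded with GDP instead of GTP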
* marks the source's active call; other numbers are inactive results; ? = inconclusive; · = no result shown; + = active, no number.

SMILES	Runt-CBFb FRET	LANA-H2B inh	CaV13 ICDI inh	HDAC3 inhib	Runt-SMMHC FRET	RanGTP-Imp inh
CCCn1nc(NC(=O)c2cccs2)c2cc3ccc(C)cc3nc21	25	1	-4	-2	51*	54*
Cc1ccc(CN2CC(C(=O)N3CCN(S(=O)(=O)c4ccc(C(C)C)cc4)CC3)CC2=O)cc1 (stereo not given)	·	-1	-4	5	·	-2
CCN(CC)CCCNc1nc2cc(OC)c(OC)cc2c2nc(-c3ccccc3)nn12	1	-9	-5	-14	1	50*
O=S(=O)(Nc1ccc2c(c1)OCCO2)c1ccc2oc3ccccc3c2c1	0	-4	·	7	1	-3
O=C(NCc1ccccc1)c1nncc(-c2ccccc2)n1	·	-2	-3	7	·	·
CC(C)(C)C(=O)O/N=C(\N)c1ccc(-c2csnn2)cc1	0	6	-4	-11	1	-3
CCOC(=O)c1cc(C)nc(SC)c1C#N	2	0	2	6	-1	-3
Nc1c(S(=O)(=O)c2ccccc2)c2nc3ccccc3nc2n1/N=C/c1ccco1	14	-1	-4	-21	28	0
O=C(O)CC1S/C(=N/N=C/c2ccccn2)NC1=O (stereo not given)	2	24*	-5	8	1	?
COc1ccc(C2CC(c3ccccc3)=NN2c2ccc(S(N)(=O)=O)cc2)cc1 (stereo not given)	2	-2	-2	-70	29	4
CCOc1ccccc1N	·	23*	·	0	·	·
O=C1c2ccccc2C(=O)N1c1nccs1	·	·	-11	·	·	·
CCCc1cc(=O)[nH]c(SCC(=O)Nc2ccc(Cl)c(S(=O)(=O)N3CCOCC3)c2)n1	·	·	-2	·	·	·
Cc1ccc(CNC(=O)c2oc3ccc(S(=O)(=O)N4CCC5(CC4)OCCO5)cc3c2C)cc1	-11	2	-4	-3	1	-4
O=C1c2ccccc2C(=O)N1C1CCCCC1	·	-1	1	-2	·	4
CCn1cc(C(=O)OCC(=O)c2cc(C)n(-c3ccccc3)c2C)c(=O)c2ccc(C)nc21	0	2	-5	3	-5	2
C[C@H](CO)N1C[C@H](C)[C@@H](CN(C)C)Oc2c(NC(=O)Cc3ccccc3)cccc2C1=O	·	·	-3	·	·	·
Cc1ccc(-c2nc(N)s[n+]2-c2ccccc2)cc1	9	-13	23	62*	65*	6
CC(=O)C1=C(O)C(=O)OC1c1ccc(C)cc1 (stereo not given)	0	-22	-5	17	2	?
Cc1cc(N2C(=O)C(=O)/C(=C(/O)c3ccccc3)C2c2cccs2)no1 (stereo not given)	9	-5	-5	2	7	1
Cc1c(Nc2nc3ccccc3nc2NS(=O)(=O)c2ccccc2)c(=O)n(-c2ccccc2)n1C	1	3	-8	0	-2	0
O=c1oc2c(CN3CCN(CCO)CC3)c(O)ccc2cc1-c1ccccn1	11	-6	+	-239	80*	156*
CC(=O)Nc1cccc(N/C=C(\C=O)c2nc3ccccc3o2)c1	26	2	-3	-12	66*	1
COc1cc(NC(=S)N2CCN(C)CC2)cc(OC)c1	·	9.7*	-4	0	·	7
CCOC(=O)Cc1csc(/N=C/c2c(O)n(-c3ccc(C)c(C)c3)c(=O)c3ccccc23)n1	-82	8	-24	-9	62*	-2
SMILES	Runt-CBFb FRET	LANA-H2B inh	CaV13 ICDI inh	HDAC3 inhib	Runt-SMMHC FRET	RanGTP-Imp inh
COc1ccccc1OC(C)C(=O)N1CCN(Cc2ccc3c(c2)OCO3)CC1 (stereo not given)	·	4	-3	2	·	0
COc1cc(/C=C/C(=O)N2CCCC2)cc(OC)c1OC	0	9.1*	-5	-4	4	-2
COc1ccc(C2(CNC(C)=O)CCCC2)cc1OC	2	1	-5	-5	2	1
CCN1C=C(Cc2ccccc2C)C2=C(C1)C(c1ccccc1C)C(C#N)=C(N)O2 (stereo not given)	1	2	-7	7	0	10
O=C(CC(C(=O)O)P(=O)(c1ccccc1)c1ccccc1)c1ccccc1 (stereo not given)	-2	1	-5	-5	2	-3
CN(C)S(=O)(=O)c1ccc2[nH]cc(/C=C/c3nc4ccccc4c(=O)n3-c3ccccc3)c2c1	-46	-5	-7	-2	-35	29*
CCCCCCN1C=CC=C/C1=C/C=C(C#N)C#N	-18	10*	-7	17	-49	-3
CC(=Nc1ccc(O)cc1)c1sc2ccccc2c1O	-22	-12	·	0	-98	2
CCC(C)Sc1ccc(-c2nc3cc(C)ccn3c2NC2CCCCC2)cc1 (stereo not given)	·	·	-8	·	·	·
COC(=O)C1C(O)CCC2CN3CCc4c([nH]c5ccccc45)C3CC21 (stereo not given)	8	14	·	-5	71*	65*
O=c1cc(N2CCN(c3ccccc3F)CC2)[nH]c(=O)n1-c1ccc(Br)cc1	·	0	-5	1	3	8
CCN(CCn1cccn1)Cc1nc(-c2ccc(OC)cc2)no1	0	+	-9	-10	-2	0
Oc1[nH]c2ccccc2c1C1=NCCCC1	-12	21*	-8	16	-2	2
CCN1CCc2c(sc(NC(=O)c3ccc(S(=O)(=O)N4CC(C)OC(C)C4)cc3)c2C(N)=O)C1 (stereo not given)	·	1	-1	-3	·	28*
Oc1ccc(-c2[nH]ncc2-c2ccc(Cl)cc2)c(O)c1	0	1	-5	5	-8	-3
Cc1ccccc1OCC(=O)N/N=C/c1ccccn1	0	27*	-3	-6	3	3
COc1ccc(-c2nc3ccc(C(=O)NCC(OC)OC)cc3nc2-c2ccc(OC)cc2)cc1	4	1	-8	-11	3	16*
CC(C)CC[n+]1ccn(-c2nc3ccccc3nc2[N-]S(=O)(=O)c2ccc(Cl)cc2)c1	11	-2	-17	-10	26	30*
CC(=O)N1c2ccccc2C2(O)N=C(C)SC12 (stereo not given)	20	-1	·	5	52*	·

High-throughput results deposited in PubChem by several laboratories.
